PMC7814958 (Nuclear medicine and biology, 2020)
pKi: −log10 of the molar value. “And” between values parts separate entries of the source, which are not always exact repeats. Equal values may be shown once.

Columns and labels:
[1] = biological target: T1, ASCT-2 transporter (Rattus norvegicus, UniProt D3ZJ25); assay: [3H]glutamine uptake concentration dependency; assay type: cell-based; details: for affinity towards the ASCT-2 transporter (in words): rat F98 cell line
T1 sequence (D3ZJ25 1-555): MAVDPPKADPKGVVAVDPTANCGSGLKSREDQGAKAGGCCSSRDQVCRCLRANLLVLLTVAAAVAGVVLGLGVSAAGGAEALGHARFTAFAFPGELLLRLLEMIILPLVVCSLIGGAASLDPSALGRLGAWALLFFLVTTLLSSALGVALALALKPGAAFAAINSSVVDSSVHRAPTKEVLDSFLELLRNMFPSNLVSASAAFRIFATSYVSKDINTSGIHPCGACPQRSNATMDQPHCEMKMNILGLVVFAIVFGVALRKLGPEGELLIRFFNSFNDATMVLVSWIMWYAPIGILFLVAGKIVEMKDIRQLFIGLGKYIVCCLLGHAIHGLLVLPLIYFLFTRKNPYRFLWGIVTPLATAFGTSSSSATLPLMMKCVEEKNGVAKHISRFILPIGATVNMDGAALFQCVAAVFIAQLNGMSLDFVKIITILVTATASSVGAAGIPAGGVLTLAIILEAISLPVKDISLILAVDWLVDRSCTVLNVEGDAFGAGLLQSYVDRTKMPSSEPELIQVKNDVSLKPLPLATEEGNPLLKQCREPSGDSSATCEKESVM
Summary of the method: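 Rat F98 cells grown in DMEM with 10% FCS, 1% L-glutamine and pen/strep, seeded the day before at 125,000 cells/mL. After two HEPES+ washes (pH 7.4), cells took up [3H]-L-glutamine (111 kBq/mL) for 5 min at 37 °C. Glutamine stocks spanned 10–1200 μM, ± non-radioactive test compound. Stopped on ice, NaOH lysis, scintillation counting, BCA protein correction. Ki from Michaelis-Menten Km versus Km,app.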

[2] = test system: SLC1A5 knock-out HEK-293 cell line; assay: Inhibition of [3H]glutamine uptake in ASCT-2 knock-out HEK-293 cell line; assay type: cell-based; details: 50 μM glutamine; 5 min, 37 °C; n=3
Summary of the method: (§1)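 Wild-type or CRISPR-Cas9 SLC1A5-knockout HEK-293 cells grown in DMEM (10% FCS, 1% L-glutamine), seeded at 175,000 cells/mL on poly-D-lysine-coated wells the day before. Washed in HEPES+ (pH 7.4), then given 50 μM [3H]-L-glutamine/glutamine ± test compound. Stopped with ice-cold PBS+BSA, washed, lysed in 0.1 M NaOH, scintillation-counted, BCA protein-normalized. Knockout checked by flow cytometry.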

[3] = biological target: T2, ASCT-2 (Homo sapiens, UniProt Q15758); assay: Inhibition of [3H]-L-glutamine uptake in PC-3 cells; assay type: cell-based; details: 5 min, 37 °C, n=3
T2 sequence (Q15758 1-541): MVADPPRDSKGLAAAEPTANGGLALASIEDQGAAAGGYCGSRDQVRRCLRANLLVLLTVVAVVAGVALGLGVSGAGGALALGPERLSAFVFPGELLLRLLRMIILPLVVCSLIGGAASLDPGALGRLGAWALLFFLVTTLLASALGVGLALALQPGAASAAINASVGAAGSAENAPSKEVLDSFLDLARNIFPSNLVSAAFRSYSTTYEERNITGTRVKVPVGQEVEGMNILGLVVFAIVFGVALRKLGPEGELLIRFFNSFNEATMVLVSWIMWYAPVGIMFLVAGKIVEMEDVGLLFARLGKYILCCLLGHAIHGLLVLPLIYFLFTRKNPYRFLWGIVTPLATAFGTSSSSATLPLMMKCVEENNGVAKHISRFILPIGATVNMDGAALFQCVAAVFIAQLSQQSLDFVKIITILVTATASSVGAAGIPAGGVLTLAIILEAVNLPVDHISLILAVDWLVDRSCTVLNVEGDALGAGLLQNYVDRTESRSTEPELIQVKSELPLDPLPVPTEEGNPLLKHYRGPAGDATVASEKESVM
Summary of the method: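 PC-3 cells grown in RPMI with 10% FCS, 1% L-glutamine and pen/strep at 37 °C, 5% CO2, seeded at 175,000 cells/mL the day before. Washed twice in HEPES+ buffer (pH 7.4, 100 mM NaCl, 1 g/L BSA), then given [3H]-L-glutamine (111 kBq/mL) with unlabelled glutamine ± test compound. Stopped on ice with cold PBS+BSA, NaOH-lysed, scintillation-counted, BCA protein-corrected.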

[4] = test system: ASCT-2 expressing wild-type HEK-293 cells; assay: Inhibition of [3H]glutamine uptake in wild-type HEK-293 cell line; assay type: cell-based; details: 50 μM glutamine; 5 min, 37 °C; n=3
Summary of the method: as §1

[5] = biological target: T3, ASCT-2 transporter (Homo sapiens, UniProt Q15758); assay: [3H]glutamine uptake concentration dependency; assay type: cell-based; details: for affinity towards the ASCT-2 transporter (in words): human PC-3 cell line
T3 sequence (Q15758 1-541): T2 sequence (Q15758 1-541)
Summary of the method: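 Human PC-3 cells kept in RPMI with 10% FCS, 1% L-glutamine and pen/strep, plated the prior day at 175,000 cells/mL. Washed twice in HEPES+ (pH 7.4), then 5 min at 37 °C with [3H]-L-glutamine (111 kBq/mL) over a 10–1200 μM glutamine stock series, ± unlabelled test compound. Ice-cold PBS+BSA stop, NaOH lysis, scintillation counting, BCA normalisation. Non-linear Michaelis-Menten fits; Ki from Km and Km,app at inhibitor concentration.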

[6] = Biodistribution study in PC-3 inoculated mice; assay type: in vivo
Summary of the method: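 PC-3 flank xenografts in male Swiss nu/nu mice, prepared as for imaging. Seven weeks post-inoculation, 5.0 MBq radiotracer given i.v. via lateral tail vein. Mice killed by cervical dislocation at 20 and 60 min p.i. (n=3 each). Blood drawn by cardiac puncture; organs dissected, rinsed with water, weighed and counted. Results as %ID/g ± SD.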

[7] = In vitro stability in formulation; assay type: physicochemical; details: 37 °C; analytical HPLC; no degradation products found
Summary of the method: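 Radiolabelled test compound held in its formulation at 37 °C for 30, 70, 120 and 180 min after radiosynthesis. Formulation was HPLC eluate (ethanol/10 mM ammonium acetate), diluted with PBS for the biphenyl analogue. At each point 7 MBq was run on analytical C18 HPLC with radio and UV (205 nm) detection at 1.0 mL/min. Runs were isocratic, ethanol/10 mM ammonium acetate 10:90 or 30:70.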

[8] = test system: PC-3 xenograft; assay: Dynamic microPET in PC-3 xenograft model; assay type: in vivo, mice
Summary of the method: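 Male Swiss nu/nu mice (n=5) received 5 × 10^6 PC-3 cells with Matrigel in the right flank at 8 weeks and the left flank a week later; scanned seven weeks post-inoculation. Fasted ≥6 h, isoflurane anaesthesia, 18.5 MBq i.v. via tail vein. 1-h dynamic PET (1-min frames to 25 min, then 5-min), then CT. Manual tumor and leg-muscle ROIs; SUV decay- and syringe-corrected.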

[9] = LogD7.4 determination; assay type: physicochemical; details: n=3
Summary of the method: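 1 MBq radiolabelled test compound added to PBS/n-octanol (1:1, V:V), vortexed and spun 10 min at 1100 g. Aliquots of each layer counted in a NaI(Tl) scintillation counter. LogD7.4 taken as log of octanol/PBS count ratio; n=3.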

[10] = reported for glutamine; cited from earlier work
[11] = Swiss nu/nu male mice, PC-3, i.v., 20 min, n=3
[12] = Swiss nu/nu male mice, PC-3, i.v., 60 min, n=3

N[C@@H](CCC(=O)Nc1ccc(F)cc1)C(=O)O [FPG, N5-(4-fluorophenyl)glutamine]
pKi [1]: 3.07
affinity towards the ASCT-2 transporter (in words) [1]: low affinity
relative uptake of [3H]glutamine in presence of inhibitor compared to basal uptake, ASCT-2 KO HEK-293 [2]: 60 ± 7%
relative uptake of [3H]-L-glutamine in presence of inhibitor compared to basal uptake [3]: 94 ± 9%
relative uptake of [3H]glutamine in presence of inhibitor compared to basal uptake, Wild-type HEK-293 [4]: 96 ± 7%
pKi [5]: 3.63
affinity towards the ASCT-2 transporter (in words) [5]: moderate affinity

N[C@@H](CCC(=O)Nc1ccc(-c2ccc(F)cc2)cc1)C(=O)O [FBPG, N5-(4’-fluoro-[1,1’-biphenyl]-4-yl)glutamine]
pKi [1]: 2.85
affinity towards the ASCT-2 transporter (in words) [1]: low affinity
relative uptake of [3H]glutamine in presence of inhibitor compared to basal uptake, ASCT-2 KO HEK-293 [2]: 58 ± 9%
relative uptake of [3H]-L-glutamine in presence of inhibitor compared to basal uptake [3]: 92 ± 1%
relative uptake of [3H]glutamine in presence of inhibitor compared to basal uptake, Wild-type HEK-293 [4]: 95 ± 6%
pKi [5]: 3.22
affinity towards the ASCT-2 transporter (in words) [5]: low affinity

N[C@@H](CCC(=O)Nc1ccc(-c2ccc([18F])cc2)cc1)C(=O)O [[^18F]FBPG, [^18F]fluorobiphenylglutamine]
bone uptake as indication of defluorination (in words) ([6]; PC-3 inoculated mice): No enhanced uptake in the bone
Bladder uptake %ID/g 20 min post-injection [6, 11]: 1.33 ± 0.77 %ID/g
Blood uptake %ID/g 20 min post-injection [6, 11]: 5.49 ± 0.74 %ID/g
Bone uptake %ID/g 20 min post-injection [6, 11]: 0.95 ± 0.20 %ID/g
Brain uptake %ID/g 20 min post-injection [6, 11]: 0.67 ± 0.13 %ID/g
Fat uptake %ID/g 20 min post-injection [6, 11]: 0.92 ± 0.26 %ID/g
Heart uptake %ID/g 20 min post-injection [6, 11]: 2.03 ± 0.47 %ID/g
Kidney uptake %ID/g 20 min post-injection [6, 11]: 11.52 ± 3.91 %ID/g
Large intestine uptake %ID/g 20 min post-injection [6, 11]: 0.39 ± 0.14 %ID/g
Liver uptake %ID/g 20 min post-injection [6, 11]: 7.43 ± 1.80 %ID/g
Lung uptake %ID/g 20 min post-injection [6, 11]: 5.03 ± 1.14 %ID/g
Muscle uptake %ID/g 20 min post-injection [6, 11]: 0.45 ± 0.09 %ID/g
Prostate uptake %ID/g 20 min post-injection [6, 11]: 2.13 ± 1.90 %ID/g
Skin uptake %ID/g 20 min post-injection [6, 11]: 0.79 ± 0.10 %ID/g
Small intestine uptake %ID/g 20 min post-injection [6, 11]: 5.77 ± 5.82 %ID/g
Spleen uptake %ID/g 20 min post-injection [6, 11]: 3.11 ± 0.28 %ID/g
Stomach uptake %ID/g 20 min post-injection [6, 11]: 2.89 ± 1.72 %ID/g
Tumor uptake %ID/g 20 min post-injection [6, 11]: 0.46 ± 0.09 %ID/g
Bladder uptake %ID/g 60 min post-injection [6, 12]: 2.54 ± 1.47 %ID/g
Blood uptake %ID/g 60 min post-injection [6, 12]: 4.24 ± 0.85 %ID/g
Bone uptake %ID/g 60 min post-injection [6, 12]: 0.67 ± 0.14 %ID/g
Brain uptake %ID/g 60 min post-injection [6, 12]: 0.38 ± 0.03 %ID/g
Fat uptake %ID/g 60 min post-injection [6, 12]: 1.21 ± 1.05 %ID/g
Heart uptake %ID/g 60 min post-injection [6, 12]: 1.50 ± 0.52 %ID/g
Kidney uptake %ID/g 60 min post-injection [6, 12]: 14.46 ± 1.71 %ID/g
Large intestine uptake %ID/g 60 min post-injection [6, 12]: 0.53 ± 0.07 %ID/g
Liver uptake %ID/g 60 min post-injection [6, 12]: 4.44 ± 0.83 %ID/g
Lung uptake %ID/g 60 min post-injection [6, 12]: 3.75 ± 0.43 %ID/g
Muscle uptake %ID/g 60 min post-injection [6, 12]: 0.48 ± 0.28 %ID/g
Prostate uptake %ID/g 60 min post-injection [6, 12]: 2.60 ± 1.12 %ID/g
Skin uptake %ID/g 60 min post-injection [6, 12]: 0.57 ± 0.10 %ID/g
Small intestine uptake %ID/g 60 min post-injection [6, 12]: 19.10 ± 4.83 %ID/g
Spleen uptake %ID/g 60 min post-injection [6, 12]: 2.07 ± 0.26 %ID/g
Stomach uptake %ID/g 60 min post-injection [6, 12]: 0.85 ± 0.01 %ID/g
Tumor uptake %ID/g 60 min post-injection [6, 12]: 0.42 ± 0.09 %ID/g
stability in formulation [7]: at least 3 hours
T/Mmean (mean tumor-to-muscle ratio) ([8]; PC-3 xenograft mice, 18.5 MBq i.v., leg muscle as reference): 1.20 ± 0.15
SUVmean (mean standardized uptake value) ([8]; PC-3 xenograft mice, 18.5 MBq i.v., tumor ROI): 0.17 ± 0.04
tumor uptake on PET (in words) ([8]; mice bearing PC-3 xenografts): very low uptake
logD7.4 (octanol/PBS ratio at pH 7.4) [9]: 1.11 ± 0.01 and 1.11

NC(=O)CC[C@H](N)C(=O)O [glutamine]
logD7.4 [10]: −3.64
